In ChEMBL document CHEMBL1123586, “3-[(2-ethoxyphenoxy)methyl]piperidine derivatives. Synthesis and antidepressant activity” (J Med Chem, 1987):
pIC50: −log10 of the molar value.

Legend:
Sus scrofa [1] = species: Sus scrofa; test: Tested for in vitro reuptake inhibition of [3H]norepinephrine in pig occipital synaptosomes.; assay type: functional; settings: Brain
Procedure, shortened: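 [3H]NE (15 nM) uptake into occipital cortex synaptosomes from slaughterhouse pig brain, measured with the compound present. Nonspecific transport is defined with desipramine and also by incubation at 0–4 °C without drug. IC50 for specific uptake from log-probit analysis, four concentrations, each in triplicate.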

Mus musculus [2] = test: Antidepressant activity was assessed from the ability to antagonize reserpine-induced hypothermia on peroral administration in mice;value ranges from (13.5-19.1); assay type: functional
Sus scrofa [3] = species: Sus scrofa; test: Tested for in vitro reuptake inhibition of [3H]-5-hydroxy tryptamine in pig frontal synaptosomes.; assay type: functional; settings: Brain
Procedure, shortened: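 Synaptosomes from frontal cortex of slaughterhouse pig brain take up [3H]-5-HT (4 nM) with the compound present. Nonspecific uptake is defined with chlorimipramine and also by incubating at 0–4 °C without drug. IC50 for specific uptake by log-probit analysis, four concentrations, each in triplicate.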

Mus musculus [4] = test: Antidepressant activity was assessed from the ability to antagonize reserpine-induced palpebral ptosis on peroral administration in mice.;Value ranges from (0.9-3.1).; assay type: functional
Mus musculus [5] = test: Amphetamine antagonistic activity on peroral administration in mice.;value ranges from (5.1-5.9); assay type: functional
Mus musculus [6] = test: Compound dose that causes lethality (acute toxicity) was determined by administering perorally in mice.; assay type: organism-based; settings: in vivo, po
Sus scrofa [7] = species: Sus scrofa; test: Tested for in vitro reuptake inhibition of [3H]dopamine in pig striatal synaptosomes.; assay type: functional; settings: Brain
Procedure, shortened: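 Pig corpus striatum synaptosomes (slaughterhouse brains) take up [3H]DA (2 nM) with the compound present. Nonspecific transport is defined with benztropine and also by incubation at 0–4 °C without drug. IC50 for specific uptake by log-probit analysis over four concentrations, each in triplicate.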

Mus musculus [8] = test: Pentylenetetrazole antagonistic activity on peroral administration in mice; inactive at this dose.; assay type: functional
Mus musculus [9] = test: Pentylenetetrazole antagonistic activity on peroral administration in mice; inactive at this dose..; assay type: functional
Mus musculus [10] = test: Antidepressant activity was assessed from the ability to antagonize reserpine-induced palpebral ptosis on peroral administration in; inactive at this dose.; assay type: functional
Mus musculus [11] = test: Antidepressant activity was assessed from the ability to antagonize reserpine-induced hypothermia on peroral administration in mice;inactive at this dose..; assay type: functional
Mus musculus [12] = test: Amphetamine antagonistic activity on peroral administration in mice; inactive at this dose.; assay type: functional
Mus musculus [13] = test: Amphetamine antagonistic activity on peroral administration in mice; value ranges from (7.4-19.7.); assay type: functional
Mus musculus [14] = test: Antidepressant activity was assessed from the ability to antagonize reserpine-induced hypothermia on peroral administration in mice;value ranges from (11.1-31.); assay type: functional
Mus musculus [15] = test: Antidepressant activity was assessed from the ability to antagonize reserpine-induced palpebral ptosis on peroral administration in mice;value ranges from (2.7-5.4.); assay type: functional
Mus musculus [16] = test: Amphetamine antagonistic activity on peroral administration in mice; Value ranges from (29.4-65.9); assay type: functional
Mus musculus [17] = test: Pentylenetetrazole antagonistic activity on peroral administration in mice; Value ranges from (24.5-41.4); assay type: functional
Mus musculus [18] = test: Antidepressant activity was assessed from the ability to antagonize reserpine-induced palpebral ptosis on peroral administration in mice; Value ranges from (1.3-3.4).; assay type: functional

SMILES	pIC50 (Sus scrofa [1])	ED (Mus musculus [2]) [mg/kg]	pIC50 (Sus scrofa [3])	ED (Mus musculus [4]) [mg/kg]	ED (Mus musculus [5]) [mg/kg]	LD (Mus musculus [6]) [mg/kg]	pIC50 (Sus scrofa [7])	ED (Mus musculus [8]) [mg/kg]	ED (Mus musculus [9]) [mg/kg]	ED (Mus musculus [10]) [mg/kg]	ED (Mus musculus [11]) [mg/kg]	ED (Mus musculus [12]) [mg/kg]	ED (Mus musculus [13]) [mg/kg]	ED (Mus musculus [14]) [mg/kg]	ED (Mus musculus [15]) [mg/kg]	ED (Mus musculus [16]) [mg/kg]	ED (Mus musculus [17]) [mg/kg]	ED (Mus musculus [18]) [mg/kg]
CCOc1ccccc1OCC1(O)CCCNC1 (stereo not given)	6.18	15.2	4.19	1.5	5.5	150	4.70	> 50										
CCOc1ccccc1OCC1(OC)CCCNC1 (stereo not given)	5.89		3.96			200	4.17		> 50	> 25	> 25	> 50						
CCOc1ccccc1OCC1CCCNC1 (stereo not given)	6.01		4.02			300	4.21	> 50					9.4	17	3.7			
CNCCCN1c2ccccc2CCc2ccccc21 [DESIPRAMINE]	8.49		6.38			300	5.21									40.3	33.1	1.8
CCOc1ccccc1OCC1CNCCO1 (stereo not given) [VILOXAZINE]	6.66		4.70			600	4.42											
